Reference: ChEMBL document CHEMBL1148039, “New aporphine alkaloids from guatteria foliosa” (1994)
Activity calls are given as the source filed them. The calls are words filed in the database; no cut-off is given here.

Assays:
[1] = test system: Trypanosoma cruzi; test: Antiprotozoal activity against trypomastigotes form of Trypanosoma cruzi Y at 250 ug/ml after 24 hrs; assay type: functional
Procedure, shortened: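 Bloodstream trypomastigotes taken from blood of T. cruzi-infected mice and incubated with test compound (DMSO solution) for 24 h at 4°. Parasites then counted. Assay done three times.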

[2] = test system: Leishmania donovani; test: Antiprotozoal activity against promastigotes form of Leishmania donovani pp-75 assessed as total lysis of parasites at 100 ug/ml after 24 hrs; assay type: functional, organism-based
Procedure, shortened: (§1)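 Promastigotes of each Leishmania strain exposed to test compound at 100 µg/ml, dissolved in DMSO, for 24 h at 28°. Viability judged by direct inverted-microscope observation and scored against controls: 0 no lysis; + less mobile; ++ modified or immobilized; +++ total lysis. Three independent runs.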

[3] = test system: Leishmania braziliensis; test: Antiprotozoal activity against promastigotes form of Leishmania braziliensis 2903 assessed as total lysis of parasites at 100 ug/ml after 24 hrs; assay type: functional, organism-based
Procedure, shortened: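 Promastigotes exposed to compound (dissolved in DMSO) at 100 µg/ml for 24 h at 28°. Viability judged by direct observation under an inverted microscope and scored as 0 (no lysis), + (less mobile than controls), ++ (modified or immobilized) or +++ (total lysis). Each assay run three times. Glucantime and pentamidine used as control drugs.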

[4] = test system: Leishmania amazonensis; test: Antiprotozoal activity against promastigotes form of Leishmania amazonensis H-142 assessed as total lysis of parasites at 100 ug/ml after 24 hrs; assay type: functional, organism-based; procedure, shortened: as §1
[5] = test system: Leishmania amazonensis; test: Antiprotozoal activity against promastigotes form of Leishmania amazonensis LV79 assessed as total lysis of parasites at 100 ug/ml after 24 hrs; assay type: functional, organism-based; procedure, shortened: as §1
[6] = test system: Leishmania donovani; test: Antiprotozoal activity against promastigotes form of Leishmania donovani pp-75 assessed as less mobile parasites at 100 ug/ml after 24 hrs; assay type: functional, organism-based; procedure, shortened: as §1
[7] = test system: Leishmania braziliensis; test: Antiprotozoal activity against promastigotes form of Leishmania braziliensis 2903 assessed as immobilized parasites at 100 ug/ml after 24 hrs; assay type: functional, organism-based; procedure, shortened: as §1
[8] = test system: Leishmania amazonensis; test: Antiprotozoal activity against promastigotes form of Leishmania amazonensis H-142 assessed as less mobile parasites at 100 ug/ml after 24 hrs; assay type: functional, organism-based; procedure, shortened: as §1
[9] = test system: Leishmania amazonensis; test: Antiprotozoal activity against promastigotes form of Leishmania amazonensis LV79 assessed as less mobile parasites at 100 ug/ml after 24 hrs; assay type: functional, organism-based; procedure, shortened: as §1
[10] = test system: Leishmania donovani; test: Antiprotozoal activity against promastigotes form of Leishmania donovani pp-75 assessed as immobilized parasites at 100 ug/ml after 24 hrs; assay type: functional, organism-based; procedure, shortened: as §1

With `COc1cccc2c1-c1c3c(c(OC)c4ccnc(c14)C2=O)OCO3` the Activity [1] was 46.6%.

Compound `COc1c2c3c(c4c1OCO4)-c1ccc(O)cc1C(C)(O)C3=NCC2` (stereo not given) has an Activity [1] of 0%.

For `COc1c(O)c2c3c(c1OC)-c1ccccc1C[C@H]3NCC2`, the Activity [1] was 68.2%.

Work on `COc1cccc2c1-c1c3c(c(OC)c4c1[C@@H](C2)NCC4)OCO3` yielded an Activity [1] of 35.7%.

In the case of `COc1c(O)c2c3c(c1OC)-c1ccc(O)cc1C[C@@H]3NCC2`, the Activity [1] is reported as 2.55%.

For `N=C(N)c1ccc(OCCCCCOc2ccc(C(=N)N)cc2)cc1`, the Activity [2] was “Active”, the Activity [3] was “Active” and the Activity [4] was “Active”. The Activity [5] was “Active”.

`COc1c(O)cc(CCN(C)C)c2ccc3ccccc3c12` [ARGENTININE] was tested, and the Activity [6] was “Active”, the Activity [7] was “Active” and the Activity [8] was “Active”. The Activity [9] was “Active” and the Activity [1] was 81.3%.

In the case of `COc1cc2c(cc1O)C[C@H]1c3cc(O)c(OC)cc3CCN1C2` [COREXIMINE], the Activity [10] is reported as “Active”, the Activity [7] is reported as “Active” and the Activity [8] is reported as “Active”. The Activity [9] was “Active” and the Activity [1] was 0%.

For `COc1c2c3c(c4c1OCO4)-c1c(O)cccc1C[C@H]3NCC2` [ELMERRILLICINE], the Activity [1] was 0%.

In the case of `CN(C)c1ccc(C(=C2C=CC(=[N+](C)C)C=C2)c2ccc(N(C)C)cc2)cc1.[Cl-]` [GENTIAN VIOLET], the Activity [1] is reported as 100%.

For `COc1c(O)c(OC)c2c3c1CCN=C3C(C)(O)c1cc(O)ccc1-2` (stereo not given) [ISOGUATTOUREGIDINE], the Activity [2] was “Active”, the Activity [7] was “Active” and the Activity [4] was “Active”. The Activity [5] was “Active” and the Activity [1] was 92%.

In the case of MEGLUMINE ANTIMONATE, the Activity [2] is reported as “Active”, the Activity [3] is reported as “Active” and the Activity [4] is reported as “Active”. For the same compound, the Activity [5] was “Active”.
